In the library only some 2.3% were active in any assay of this set; here they are far more common.
CHT allo act: allosteric activators of human choline transporter CHT. AID 488977. B-score at 10 µM. CHT-expressing cells, membrane potential dye, choline EC20; active compounds read high; LV-AA mutant CHT in HEK293 cells. Q9GZV3. 310,000 tested, 0.49% active;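 active means initial fluorescence not abnormally high and integrated response B-score, plate-corrected, over 3 SD above library mean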
CHT inh: inhibits the human high affinity choline transporter; CHT-expressing cells, membrane potential dye, choline response; active compounds read low; B-score at 10 µM; AID 488975; 310,000 tested, 0.86% active; Q9GZV3;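 active means B-score over 3 SD under the library average, and starting fluorescence ratio not unusually high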;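 further: choline stimulus applied at its EC90 after an EC20 pre-addition; B-score computed on integrated fluorescence ratio after choline addition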
Pemphigus Ab inh: human desmoglein-3 autoantibody binding inhibition | binding (percent of control), % at 10 µM | AID 588358 | DSG3-coupled beads, scFv-anti-DSG3-GFP binding, flow cytometry; active compounds read low | 310,000 tested, 0.48% active;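 active means binding more than 3 SD below its plate's average and above zero; inconclusive means below that plate limit but binding exactly zero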;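 further: hits lower antibody fragment binding to DSG3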
Target sequence (P32926 whole entry, looked up, the tested form may be a part): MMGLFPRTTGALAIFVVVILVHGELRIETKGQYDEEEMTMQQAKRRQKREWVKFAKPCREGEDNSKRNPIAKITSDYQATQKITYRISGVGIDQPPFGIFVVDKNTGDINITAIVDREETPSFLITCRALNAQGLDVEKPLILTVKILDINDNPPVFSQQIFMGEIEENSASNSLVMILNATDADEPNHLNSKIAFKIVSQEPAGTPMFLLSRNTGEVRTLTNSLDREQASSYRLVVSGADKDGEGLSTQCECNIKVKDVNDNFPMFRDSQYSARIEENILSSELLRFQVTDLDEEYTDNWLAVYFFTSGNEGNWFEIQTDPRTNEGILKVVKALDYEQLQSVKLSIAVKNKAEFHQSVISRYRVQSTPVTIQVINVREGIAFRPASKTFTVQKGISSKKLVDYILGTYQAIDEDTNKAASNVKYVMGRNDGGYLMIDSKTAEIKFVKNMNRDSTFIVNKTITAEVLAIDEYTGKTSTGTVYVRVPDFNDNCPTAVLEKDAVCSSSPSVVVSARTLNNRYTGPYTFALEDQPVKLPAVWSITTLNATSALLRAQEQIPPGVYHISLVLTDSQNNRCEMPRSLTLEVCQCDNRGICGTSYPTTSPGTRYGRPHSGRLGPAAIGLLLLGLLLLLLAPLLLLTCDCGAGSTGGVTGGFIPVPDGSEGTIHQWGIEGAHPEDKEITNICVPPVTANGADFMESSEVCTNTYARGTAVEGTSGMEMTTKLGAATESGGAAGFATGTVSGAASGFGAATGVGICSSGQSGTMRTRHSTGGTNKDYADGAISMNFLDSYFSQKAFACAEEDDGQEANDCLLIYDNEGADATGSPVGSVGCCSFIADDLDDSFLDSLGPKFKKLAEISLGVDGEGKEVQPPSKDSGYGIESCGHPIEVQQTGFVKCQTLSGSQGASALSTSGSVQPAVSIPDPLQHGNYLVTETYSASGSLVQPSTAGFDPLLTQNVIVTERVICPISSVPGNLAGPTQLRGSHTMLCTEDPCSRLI
p-CIP stab down: p/CIP protein destabilization. Q05BA5. F442A p/CIP-EGFP cells, EGFP fluorescence, 16 h. decrease of EGFP signal, % at 10 µM. 290,000 tested, 0.01% active;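 active means EGFP signal decrease of at least 30% at 10 µM or well 3 SD below plate mean, unless failing retest; inactive means the rest, including hits failing retest or dose response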
GPR7 antag: blocks human GPR7 receptor signaling. P48145. GPR7-expressing cells, fluorescence antagonist assay. inhibition, % at 4.4 µM. 290,000 tested, 1.1% active. AID 1861; in the data active means inhibition above about 16%, passing the limit was not always enough;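 further: cells stimulated with the agonist NPW; 0% = agonist with vehicle and 100% = vehicle without agonist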
T cell modulator: T cell immune modulation candidate; response (vesicle binding), % at 7 µM; 330,000 tested, 0.068% active; 2C CD8+ T cell-vesicle binding, flow cytometry; active compounds read low; AID 2052;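 active means response, share of CD8 T cells binding vesicles, and their 90th percentile fluorescence all below set limits, cut at about 80% in these data, passing the limit was not always enough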;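 further: values below 100% mean blocked vesicle binding to the CD8+ T cells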
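Material: murine 2C transgenic CD8+ T lymphocytes / Also added: QL9-peptide-loaded Drosophila micro-vesicles bearing Ld, ICAM-1 and B7-1 / Schedule: binding step 1.5 h, 37 °C, antibody labelling 20 min, ice / Signal: flow cytometry, PE anti-B7-1 (FL2) versus Alexa647 anti-CD8 (FL8), PFA-fixed / Evaluation: percent CD8+ FL2 mean versus row control / Benchmarks: naked versus QL9-loaded vesicles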
GPR7 antag cf: human GPR7 antagonism, confirmation assay; shares compounds with GPR7 antag; GPR7-expressing cells, calcium fluorescence antagonist mode; inhibition, % at 4.4 µM; 2,400 tested, 52% active; AID 1952; in the data active means inhibition above about 24%;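 further: stimulated with the GPR7 agonist NPW; 0% = agonist plus vehicle and 100% = vehicle alone without agonist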
MCHR1 antag: counter-screen for GPR7 antagonists: antagonists of human MCHR1. MCHR1-expressing cells, fluorescence antagonist assay. inhibition, % at 4.4 µM. AID 2148. 2,400 tested, 62% active. shares compounds with GPR7 antag; in the data active means inhibition above about 22%;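 further: 0% = vehicle with agonist and 100% = vehicle without agonist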
An asterisk follows results filed as active; i = inactive; u = inconclusive; x = not tested or not shown.

SMILES	CHT allo act	CHT inh	Pemphigus Ab inh	p-CIP stab down	GPR7 antag	T cell modulator	GPR7 antag cf	MCHR1 antag
Cc1ccc2c(=O)n3c(nc2c1)C(Cc1ccc(O)cc1)NC(=O)c1cccnc1-3 (centres undefined)	x	x	99	x	x	x	x	x
CCc1ccc(CCC(=O)Nc2ccc(C(C)=O)cc2)o1	i	i	97	-6	21*	i	27*	35*
Cc1cccc(N2CCN(CC(=O)Nc3ccc(S(=O)(=O)N4CCOCC4)cc3)CC2)c1C	i	i	102	-2	33*	658	3	35*
C=CCN(CC=C)S(=O)(=O)c1ccc(NC(=S)NC(=O)Cc2ccc(OC)cc2)cc1	i	i	98	0	34*	0	50*	65*
COc1ccc(N(CC(=O)NCc2ccco2)S(=O)(=O)c2ccc(C)cc2)cc1OC	i	i	111	-3	2	138	x	x
Cc1cc(Nc2ccc(N(C)C)cc2)n2ncnc2n1	i	i	101	4	-15	226	x	x
CC1CN(c2oc(COc3ccc(Cl)cc3Cl)nc2C#N)CC(C)O1 (centres undefined)	i	i	96	-6	40*	176	24*	28*
CN(C)c1cccc(NC2=CC(=[N+]3CCOCC3)CC(C)(C)C2)c1	i	i	x	-14	0	348	x	x
CCOc1ccc(N2CC(C(=O)Nc3cccc(S(=O)(=O)N4CCOCC4)c3)CC2=O)cc1 (centres undefined)	x	x	105	x	x	x	x	x
COc1ccc2c(c1)CCO[C@]21O[C@H](CCO)C[C@H](O)[C@H]1O	x	x	100	x	x	x	x	x
CC(C)CNc1ncnc2c1cnn2Cc1ccccc1Cl	i	i	91	2	38*	293	36*	24*
CCOC(=O)CSc1ccc2nnc(-c3cccs3)n2n1	i	i	104	2	-16	415	x	x
COc1ccccc1OCC(=O)Nc1c2c(nn1-c1ccccc1)CS(=O)(=O)C2	i	i	116	-16	23*	510	1	4
Cc1ccc(-c2csc3ncn(CC#N)c(=O)c23)cc1C	i	i	120	-10	-13	206	x	x
CCC(C)(C(=O)NC1CCCCC1)N(Cc1ccco1)C(=O)Cc1cccs1 (centres undefined)	i	i	x	0	40*	750	50*	27*
CC1=C(C(=O)N2CCOCC2)CC(CC(=O)NC2CCCCC2)C(=O)N1Cc1ccc(F)cc1 (centres undefined)	x	x	99	x	x	x	x	x
COc1ccccc1N1CCN(C(c2ccc(F)cc2)c2nnnn2C(C)C)CC1 (centres undefined)	x	x	u	-4	43*	x	22	12
COC(=O)c1ccc(OCC2c3cc(OC)c(OC)cc3CCN2C(=O)C2CC2)cc1 (centres undefined)	i	i	103	-4	27*	270	43*	29*
CNCCCOc1ccc(Cl)cc1C(C)(C)C	i	i	104	-4	25*	124	41*	48*
O=C1NC(Cc2ccccc2)c2nc3ccccc3c(=O)n2-c2ccc(Cl)cc21 (centres undefined)	x	x	x	x	x	258	x	x
COc1cc(-c2ccc3c(=O)c4ccccc4n(C)c3c2)cc(OC)c1OC	i	i	99	10	-6	104	x	x
CCCOc1ccc(-c2nnn(CC(=O)OCC)n2)cc1	i	i	100	-16	8	337	x	x
O=C1NN=C2CCCCCCC12 (centres undefined)	x	x	106	x	x	x	x	x
Cn1c(Oc2ccccc2NCc2cccc(Br)c2)cc(=O)n(C)c1=O	i	i	102	-12	31*	259	22	33*
FC(F)C(F)(F)c1cc(-c2ccc(Cl)cc2)n[nH]1	i	i	94	4	30*	379	32*	44*
SMILES	CHT allo act	CHT inh	Pemphigus Ab inh	p-CIP stab down	GPR7 antag	T cell modulator	GPR7 antag cf	MCHR1 antag
Cc1ccc(CN(Cc2cc3cccc(C)c3[nH]c2=O)C(=S)NCCCN(C)C)cc1	i	i	100	-8	36*	248	47*	30*
Cc1ccc(Sc2ccc(CN3CCCC3)cc2[N+](=O)[O-])cc1	i	i	98	7	4	172	x	x
Cc1cccc2cc(CN(Cc3ccccc3)C(=S)NCCCN(C)C)c(=O)[nH]c12	i	i	105	-9	53*	227	48*	28*
Cc1ccc(CNc2ccc3nnc(-c4ccccc4)n3n2)cc1	i	i	98	-10	-9	331	x	x
COc1ccc([N+](=O)[O-])cc1NC(=O)COC(=O)C12CC3CC(CC(O)(C3)C1)C2	x	x	99	x	x	x	x	x
COc1ccc(S(=O)(=O)N2CCCN(CC(=O)Nc3ccccc3F)CC2)cc1	i	i	112	6	30*	303	4	42*
Cc1cccn2c(CNC3CCCc4ccccc43)c(C(=O)N3CCCCC3)nc12 (centres undefined)	i	i	100	-2	34*	302	17	17
O=S(=O)(Nc1ccc(Br)cc1)c1cccc(NS(=O)(=O)c2cccs2)c1	x	x	108	x	x	x	x	x
COc1ccc(Cl)cc1NC(=O)c1cccc([N+](=O)[O-])c1O	x	x	89	x	x	x	x	x
CCN(CC(=O)Nc1c(F)cccc1F)C(=O)c1ccc(Cl)c(S(=O)(=O)N2CCCCC2)c1	i	i	103	9	35*	0	13	49*
O=C(O)Cc1ccc(C(=O)c2ccc(F)cc2)s1	i	i	99	-5	23*	473	-1	6
C=CCNC(=S)N1N=C(c2ccco2)CC1c1ccco1 (centres undefined)	x	x	122	x	x	x	x	x
CCOc1ccc(-c2nnc(N)s2)cc1	i	i	99	1	29*	353	-4	-4
CC(C)NCC(O)c1cc(O)cc(O)c1 (centres undefined)	i	i	102	-8	x	498	x	x
CCOCCCNCc1cc(Br)ccc1OCc1ccccc1	i	i	100	-14	38*	243	36*	42*
Cc1ccc(S(=O)(=O)Nc2cccc3c2O[C@H](CN(C)Cc2ccccc2)[C@@H](C)CN([C@H](C)CO)C3=O)cc1	x	x	107	x	x	142	x	x
C[C@H]1CN([C@@H](C)CO)C(=O)CCCn2cc(nn2)CO[C@@H]1CN(C)C(=O)Nc1cccc(Oc2ccccn2)c1	x	x	101	x	x	x	x	x
CC(=O)c1ccc(NC(=S)NC(=O)/C=C/c2ccc(F)cc2)cc1	i	i	u	-4	48*	205	11	13
C[C@@H]1CN([C@H](C)CO)C(=O)CCCn2cc(nn2)CO[C@H]1CN(C)C(=O)Nc1ccnc(N2CCOCC2)c1	x	x	108	x	x	x	x	x

Screens (PubChem BioAssay)
